This is a sample that favours compounds with a hit; in the whole collection about 2.3% have one here.
ERp5 inh – ERp5 (human) disulfide isomerase inhibition. Q15084. ERp5 insulin aggregation, absorbance 650 nm, 90 min. inhibition, % at 9.99 µM. 350,000 compounds, 0.05% hits;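 active = mean replicate inhibition above about 25%, with every replicate also reaching it, limit read from the data, passing the limit was not always enough; inconclusive = only one of those two criteria met; inactive = neither criterion met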
Cneo AK release – Cryptococcus neoformans lysis via adenylate kinase release; C. neoformans lysis, adenylate kinase release luminescence, 4 h; normalised: neutral wells 0, clomiphene wells 100; AID 651654; lysis activity, % at 15 µM; 360,000 compounds, 0.2% hits;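 active = mean lysis activity across replicates of at least 80%, whatever share of replicates individually reach that level; inactive = mean lysis activity below 80%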
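Test system: log-phase Cryptococcus neoformans yeast cells. Input: 5 × 10^6 yeast cells/mL. Medium: fresh YPD growth medium. Doses: single dose. Incubation: static 4 h at 37 °C with compound, 1 h detection. Measured by: luminescent adenylate kinase detection reagent. Read-out: signal increase indicating cell lysis. Benchmarks: Clomiphene.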
PDI turbidity – blocks human protein disulfide isomerase activity; P07237; PDI insulin aggregation turbidity, A650, 90 min; inhibition, % at 10 µM; 350,000 compounds, 0.052% hits; AID 588391;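 active = mean inhibition across replicates of 30% or more, whatever share of single replicates reach that level; inconclusive = mean inhibition below 30% while every single replicate reaches 30%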
Target sequence (P07237 whole entry, looked up): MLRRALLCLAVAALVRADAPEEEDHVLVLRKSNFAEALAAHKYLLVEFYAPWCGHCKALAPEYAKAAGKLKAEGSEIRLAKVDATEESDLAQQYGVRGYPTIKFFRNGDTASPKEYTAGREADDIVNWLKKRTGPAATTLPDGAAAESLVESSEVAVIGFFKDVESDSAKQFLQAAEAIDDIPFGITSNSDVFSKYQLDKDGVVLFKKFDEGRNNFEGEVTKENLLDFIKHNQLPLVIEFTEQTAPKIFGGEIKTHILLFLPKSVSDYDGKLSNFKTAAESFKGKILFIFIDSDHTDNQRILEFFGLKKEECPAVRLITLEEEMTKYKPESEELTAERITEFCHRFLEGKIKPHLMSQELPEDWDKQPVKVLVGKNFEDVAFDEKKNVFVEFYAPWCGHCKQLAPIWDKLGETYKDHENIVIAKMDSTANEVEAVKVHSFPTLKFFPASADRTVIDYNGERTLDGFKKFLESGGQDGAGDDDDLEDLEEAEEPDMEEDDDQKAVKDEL
DENV2 CPE – protects cells from dengue virus 2 cytopathic effect | DENV2-infected cells, cytopathic effect rescue, plate reader | CPE inhibition, % at 9.99 µM | 350,000 compounds, 1.7% hits | AID 651640; in the data active = CPE inhibition above about 20%, passing the limit was not always enough; inconclusive = no clear call, values can overlap the other calls; tested in BHK-21 cells;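 also: 0% = median of neutral control wells and 100% = median of positive control wells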
Statin myotox sup – suppressors of simvastatin-induced myotoxicity in C2C12 myotubes; rescue of ATP level, % at 7.49 µM; ATP luminescence, 48 h; scaled: DMSO 0, geranylgeraniol control 100; 330,000 compounds, 0.78% hits;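 active = mean ATP rescue above about 67%, or every replicate alone reaching that limit, limit read from the data, passing the limit was not always enough; inconclusive = no clear call, values can overlap the other calls; inactive = mean under the limit and some replicate under it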;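 also: myotubes were challenged with 10 µM simvastatin during compound exposure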
F508del corr – CFTR F508del correction in bronchial cells. 350,000 compounds, 0.36% hits. activity (quench increase), % at 7.58 µM. CFBE cells, YFP halide quenching; stimulated with forskolin plus potentiator P3; % fluorescence drop versus neutral controls;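 active = mean added fluorescence quench of at least 8% versus neutral control, with both replicates also reaching 8%; inconclusive = only one of the mean or replicate conditions met; inactive = mean below 8% and not both replicates reaching 8%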;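 also: cells transiently co-express mutant CFTR-F508del with the halide-sensitive YFP; corrector assay measuring rescue of mutant channel to the surface after 24 h compound exposure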
An asterisk follows results filed as active; ? = inconclusive; . = no result shown.

SMILES	ERp5 inh	Cneo AK release	PDI turbidity	DENV2 CPE	Statin myotox sup	F508del corr
CCOC1=C2[C@@H](CN(S(=O)(=O)c3ccc(C)cc3)[C@H]2c2ccc(Cl)cc2)[C@H]2C(=O)N(c3ccccc3)C(=O)[C@H]2C1	-3	0	.	-2	-2	11*
COCC(=O)Nc1ccc2c(c1)[C@@H]1C[C@H](CC(=O)NCc3ccccc3)O[C@@H](CO)[C@@H]1O2	-7	-1	-4	-2	-3	-2
CCC(=O)Nc1ccc2c(c1)OC[C@H](C)N(C(=O)CC1CC1)C[C@@H](C)[C@H](OC)CN(C)C2=O	-3	0	.	12	-2	0
Fc1ccc(-c2csc(Nc3ccccn3)n2)cc1	-1	0	-3	-6	154*	4
COc1ccc(Nc2ncc(C(=O)O)c3ccccc23)cc1	.	4	8	.	1	.
O=C(C[C@H]1CC[C@H]2[C@@H](COC[C@@H](O)CN2S(=O)(=O)c2ccc(F)cc2)O1)N1CCc2ccccc2C1	2	5	.	1	-1	0
CCCNC(=O)N(C)C[C@@H]1Oc2cc(C#CCC(C)C)ccc2S(=O)(=O)N([C@@H](C)CO)C[C@H]1C	-2	-1	.	36*	-10	4
Cc1cccc(CN2CCN(C(=O)c3cccc4ccccc34)CC2)c1	4	0	3	43*	28	-3
C[C@H]1CN([C@@H](C)CO)C(=O)Cc2cc(NS(=O)(=O)c3cn(C)cn3)ccc2O[C@@H]1CN(C)Cc1ccc(-c2ccccc2)cc1	8	.	.	9	88*	1
O=C(C[C@@H]1C=C[C@@H](NC(=O)C2CC2)[C@@H](CO)O1)NC1CCC1	-2	-1	.	3	-6	-1
C[C@@H]1CN([C@H](C)CO)C(=O)Cc2cc(NS(C)(=O)=O)ccc2O[C@H]1CN(C)C(=O)Nc1ccc2c(c1)OCO2	-2	2	.	-10	-5	-4
CCCCCCOc1ccc(C(CC(N)=O)C(=O)O)cc1 (stereo not drawn)	2	-1	-3	8	107*	-2
O=C(N/N=C/c1ccc(N2CCOCC2)cc1)c1ccncc1	-7	4	-2	72*	-1	4
COc1ccccc1CNC(=O)C[C@H]1C[C@@H]2c3cc(NC(=O)NC4CCCC4)ccc3O[C@@H]2[C@H](CO)O1	6	1	.	12	-7	3
COCC#Cc1ccc([C@@H]2[C@@H](CO)N3CCCCN(S(=O)(=O)c4ccccc4F)C[C@@H]23)cc1	-3	2	.	21*	13	-2
CO[C@@H]1CN(C)C(=O)c2cc(NC(=O)c3cc(C)on3)ccc2OC[C@H](C)N(C(=O)C2CC2)C[C@H]1C	-3	-4	.	21*	-15	-1
CCCNC(=O)Nc1ccc2c(c1)C(=O)N(C)[C@@H]1CC[C@@H](CC(=O)NCc3ccccc3)O[C@H]1CO2	2	-3	.	5	19	2
CCn1c2c(n(C(C)=O)c1=O)C[C@@H](c1ccccc1)[C@@H](C)[C@@H](C(=O)N1CCCC1)C2	3	.	.	50*	.	1
COc1ccc(CN(C)C[C@@H]2Oc3ccc(NS(=O)(=O)c4cn(C)cn4)cc3C(=O)N([C@H](C)CO)C[C@H]2C)cc1	1	0	.	-1	-7	1
C[C@H](CO)N1C[C@H](C)[C@H](CN(C)S(=O)(=O)c2cccs2)OCCCC[C@H](C)Oc2ccc(NC(=O)Nc3ccc(F)cc3)cc2C1=O	-4	-3	.	0	?	0
COc1ccc2c3c(n(C)c2c1)[C@@H](CO)N(S(C)(=O)=O)CC31CCN(CC2CCCCC2)CC1	9	.	.	9	.	3
C[C@@H]1CCCCO[C@H](CN(C)Cc2ccc(C(F)(F)F)cc2)[C@H](C)CN([C@H](C)CO)C(=O)c2cc(NC(=O)Cc3ccccc3)ccc2O1	.	-1	.	-22	134*	-1
CCN(CCN(C)C)C(=O)Cn1ncc2c1-c1cc(C)ccc1OC2	0	-1	.	-7	-5	-1
COc1cc(CNc2ncnc3c2ncn3[C@H]2CN(Cc3ccc(-c4ccccc4)cc3)C[C@@H](CO)O2)cc(OC)c1OC	1	3	0	6	28	0
C[C@H]1CN([C@@H](C)CO)C(=O)c2cccc(NC(=O)Nc3ccc4c(c3)OCO4)c2O[C@H]1CN(C)Cc1ccc2c(c1)OCO2	2	-7	.	27*	18	-1
SMILES	ERp5 inh	Cneo AK release	PDI turbidity	DENV2 CPE	Statin myotox sup	F508del corr
O=c1c(O[C@@H]2O[C@H](CO)[C@@H](O)[C@H](O)[C@H]2O)c(-c2ccc(O)cc2)oc2cc(O)cc(O)c12	.	2	37*	.	6	.
Cc1noc(C)c1S(=O)(=O)Nc1ccc2c(c1)C(=O)N([C@H](C)CO)C[C@@H](C)[C@H](CN(C)CC1CCCCC1)O2	5	0	.	-2	-2	-2
CCOC(=O)C(C)Sc1nc2c(c(=O)[nH]c(=O)n2C)n1Cc1ccc(Cl)cc1 (stereo not drawn)	-11	-4	.	3	1	-1
CCCCc1cn(C[C@H]2CC[C@@H]([C@@H]3CC[C@H](Cn4cc(CCCC)nn4)O3)O2)nn1	-1	-1	3	-2	7	0
O=C1c2cccc3c(O)ccc(c23)C(=O)N1Cc1ccco1	6	0	7	24*	12	27*
Cc1cccc(NC(=O)CN2C(=O)C3CC=CCC3C2=O)c1C (stereo not drawn)	-5	0	-1	1	3	.
COc1ccc2c3c(n(C)c2c1)[C@H](CO)N(C(=O)CN1CCOCC1)CC31CN(C(=O)CC2CC2)C1	1	.	.	-10	.	0
CC(C)C(OC(=O)CCC(=O)Nc1nccs1)C(=O)NC1CCCCC1 (stereo not drawn)	5	-1	5	1	99*	4
CCN(CC)S(=O)(=O)c1cccc(-c2nnc(SCC(=O)NCCC3=CCCCC3)n2N)c1	.	1	5	.	124*	.
COc1cc(C)c(Cl)cc1S(=O)(=O)NCCCN1CCOCC1	.	-2	-1	.	-23	.
O=C(CN1CCOCC1)N[C@@H]1CC[C@H](CCn2cc(C3CCCC3)nn2)O[C@H]1CO	3	.	.	3	.	-2
CC1CCCCC12NC(=O)N(CC(=O)NCc1cccs1)C2=O (stereo not drawn)	-2	0	0	29*	11	4
COc1ccc2c3c([nH]c2c1)[C@@H](CO)N(C(=O)c1ccc(F)cc1)CC31CCN(C(=O)Nc2cccc(F)c2)CC1	63*	.	.	3	.	-1
CCC(=O)N1[C@@H](CO)[C@@H](c2ccc(-c3ccc(C#N)cc3)cc2)C12CN(C(C)=O)C2	-3	.	.	1	.	-1
CCCNC(=O)C1(C)CCN(C(=O)c2ccc3sccc3c2)C1 (stereo not drawn)	-2	1	-13	-4	-1	3
CCC(=O)Nc1ccc2c(c1)C(=O)N(C)C[C@H](OC)[C@@H](C)CN[C@H](C)CO2	7	84*	.	12	-3	-2
O=c1[nH]c(=O)n2c(c1-c1ccccc1)OC(CBr)C2 (stereo not drawn)	7	1	-5	75*	-9	.
COc1ccc2c3c(n(C)c2c1)[C@@H](CO)N(S(C)(=O)=O)CC31CCN(CC2CCCC2)CC1	-7	.	.	56*	.	0

Screening results from PubChem BioAssay.
